Results from article PMC7231760 (International Journal of Nanomedicine, 2020).

Assays:
[1] = molecular target: HCV NS3 helicase (Hepatitis C virus genotype 1a, UniProt P27958); experiment: Anti-HCV NS3 helicase assay; assay type: biochemical
How it was run: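 Test samples were dissolved in DMSO; thioflavin S or 0.8% DMSO served as controls. ATP was added from a 5 mM solution. Fluorescence was read at t0 and after 1 h at 25°C. Ratio_RFU = RFU_t60/RFU_t0, and percent inhibition was calculated.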

[2] = molecular target: HCV NS3 protease (Hepatitis C virus, UniProt P27958); experiment: Anti-HCV NS3 protease assay; assay type: biochemical; conditions: SNPs of total extract and petroleum ether fraction, controls (Table 2)
Sequence of HCV NS3 protease (P27958 1027-1657): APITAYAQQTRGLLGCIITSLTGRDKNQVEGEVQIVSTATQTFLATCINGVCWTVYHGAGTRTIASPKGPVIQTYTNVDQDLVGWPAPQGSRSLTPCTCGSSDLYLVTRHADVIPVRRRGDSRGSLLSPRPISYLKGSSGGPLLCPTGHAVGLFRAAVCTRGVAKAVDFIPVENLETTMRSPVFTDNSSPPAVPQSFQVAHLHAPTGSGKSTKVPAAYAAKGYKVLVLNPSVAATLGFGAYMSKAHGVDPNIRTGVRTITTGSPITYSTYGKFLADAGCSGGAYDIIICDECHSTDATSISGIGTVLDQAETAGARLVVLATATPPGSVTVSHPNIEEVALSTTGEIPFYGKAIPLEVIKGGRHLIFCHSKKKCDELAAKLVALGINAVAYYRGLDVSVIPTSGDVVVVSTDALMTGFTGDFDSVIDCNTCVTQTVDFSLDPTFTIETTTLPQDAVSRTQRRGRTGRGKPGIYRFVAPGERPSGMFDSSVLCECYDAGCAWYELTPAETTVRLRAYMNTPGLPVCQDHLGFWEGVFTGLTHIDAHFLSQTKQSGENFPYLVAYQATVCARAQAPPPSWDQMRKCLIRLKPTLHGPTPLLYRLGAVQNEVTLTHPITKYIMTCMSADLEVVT

Sequence of HCV NS3 helicase (P27958 1192-1657 limits assumed): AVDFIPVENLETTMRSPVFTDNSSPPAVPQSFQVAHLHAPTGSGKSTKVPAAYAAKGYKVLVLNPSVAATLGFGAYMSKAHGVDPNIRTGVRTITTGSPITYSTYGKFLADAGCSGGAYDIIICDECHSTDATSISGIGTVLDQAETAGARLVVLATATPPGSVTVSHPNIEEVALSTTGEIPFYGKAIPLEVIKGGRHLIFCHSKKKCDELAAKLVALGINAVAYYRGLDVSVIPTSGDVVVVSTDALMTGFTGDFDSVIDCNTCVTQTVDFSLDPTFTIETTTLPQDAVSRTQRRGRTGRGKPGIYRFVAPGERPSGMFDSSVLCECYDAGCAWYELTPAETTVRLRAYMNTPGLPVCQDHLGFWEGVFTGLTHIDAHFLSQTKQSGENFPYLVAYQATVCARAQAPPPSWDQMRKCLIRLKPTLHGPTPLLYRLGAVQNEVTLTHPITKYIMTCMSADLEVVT

Row | IC50 [1] [µM] | Compound | IC50 NS3 Protease [2] [µg/mL] | IC50 NS3 Helicase ([1]; SNPs of total extract and petroleum ether fraction, controls (Table 2)) [µg/mL]
1 | 19.1 | NC(=O)c1ncn([C@@H]2O[C@H](CO)[C@@H](O)[C@H]2O)n1 [Ribavirin] |  | 
2 |  | O=[N+]([O-])[O-].[Ag+] [AgNO3] | 52.67 ± 0.33 | 77.72 ± 4.57
